Reference: ChEMBL document CHEMBL1157608, “The discovery of 4-{1-[({2,5-dimethyl-4-[4-(trifluoromethyl)benzyl]-3-thienyl}carbonyl)amino]cyclopropyl}benzoic acid (MK-2894), a potent and selective prostaglandin E2 subtype 4 receptor antagonist” (J Med Chem, 2010)
Active and inactive are the calls of the source. The rule behind the calls is not given here.

What was measured:
[1] = Cmax bioavailability in cynomolgus monkey at 5 mg/kg, po; format: ADME, organism-based, Macaca fascicularis; design: dose 5 mg/kg, route oral; conditions: in vivo
Procedure, shortened: (§1)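 Overnight-fasted animals dosed po in 0.5% methocel or iv in 60% PEG 200; plasma from serial blood samples stored at -10 °C, protein-precipitated with equal volume acetonitrile/0.1% formic acid, analysed by LC/MS/MS with internal standard against spiked blank-plasma standards; Cmax from po data, half-life from iv data.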

[2] = Cmax in C57BL/6 mouse at 20 mg/kg, po; format: ADME, organism-based; design: dose 20 mg/kg, route oral; conditions: in vivo; procedure, shortened: as §1
[3] = Volume of distribution at steady state in Beagle dog at 5 mg/kg, po and 1 mg/kg, iv; format: ADME, organism-based, Canis lupus familiaris; conditions: in vivo, read-out: Vdss; procedure, shortened: as §1
[4] = molecular target: Prostaglandin E2 receptor EP2 subtype (Homo sapiens, UniProt P43116); test: Displacement of [3H]PGE2 from human EP2 receptor expressed in HEK293-EBNA cells by scintillation counting; format: cell-based
Sequence of Prostaglandin E2 receptor EP2 subtype (P43116 whole entry): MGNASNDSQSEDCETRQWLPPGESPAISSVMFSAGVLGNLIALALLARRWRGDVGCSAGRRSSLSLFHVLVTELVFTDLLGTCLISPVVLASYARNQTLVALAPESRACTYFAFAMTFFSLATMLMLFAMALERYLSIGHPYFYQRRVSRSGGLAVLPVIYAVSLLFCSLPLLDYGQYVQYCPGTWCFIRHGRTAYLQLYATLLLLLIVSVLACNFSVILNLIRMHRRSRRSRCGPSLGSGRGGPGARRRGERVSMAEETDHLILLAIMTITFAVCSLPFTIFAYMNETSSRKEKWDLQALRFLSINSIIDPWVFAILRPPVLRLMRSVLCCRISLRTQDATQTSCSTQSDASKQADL
Procedure, shortened: (§2)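 Radioligand binding on membranes from HEK 293(EBNA) clonal lines overexpressing each prostanoid receptor, using the respective 3H-prostaglandin or thromboxane ligand; EP4 binding also run with 10% human serum; Ki as means of at least three experiments (rEP2, rEP3 n = 1).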

[5] = test system: Cynomolgus monkey; test: Half life bioavailability in cynomolgus monkey at 1 mg/kg, iv; format: ADME, organism-based, Macaca fascicularis; conditions: in vivo; procedure, shortened: as §1
[6] = test system: Rattus norvegicus; test: Analgesic activity in po dosed Sprague-Dawley rat assessed as inhibition of carrageenan-induced mechanical hyperalgesia relative to control; format: functional
Procedure, shortened: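 SD rats given subplantar carrageenan; compound dosed orally as a single dose; mechanical hyperalgesia read at 3 h post carrageenan, 1 h post dose; inhibition expressed vs vehicle control; n = 10-20/group; 1-way ANOVA/Dunnett's.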

[7] = molecular target: T1, Prostaglandin E2 receptor EP4 subtype (Homo sapiens, UniProt P35408); test: Displacement of [3H]PGE2 from human EP4 receptor expressed in HEK293-EBNA cells by scintillation counting; format: cell-based; procedure, shortened: as §2
T1 sequence (P35408 whole entry): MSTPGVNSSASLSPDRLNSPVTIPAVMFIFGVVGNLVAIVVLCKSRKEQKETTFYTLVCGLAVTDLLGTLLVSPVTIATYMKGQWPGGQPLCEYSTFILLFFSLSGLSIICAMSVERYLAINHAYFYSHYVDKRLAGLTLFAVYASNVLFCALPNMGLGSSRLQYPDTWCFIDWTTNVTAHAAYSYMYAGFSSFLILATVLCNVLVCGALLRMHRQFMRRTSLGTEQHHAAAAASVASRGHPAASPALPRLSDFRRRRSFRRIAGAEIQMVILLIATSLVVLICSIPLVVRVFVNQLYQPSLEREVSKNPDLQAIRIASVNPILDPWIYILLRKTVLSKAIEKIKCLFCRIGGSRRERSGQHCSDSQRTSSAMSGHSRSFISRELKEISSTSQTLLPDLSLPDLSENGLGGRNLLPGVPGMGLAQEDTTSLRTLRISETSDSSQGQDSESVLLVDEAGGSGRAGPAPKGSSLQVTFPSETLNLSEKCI

[8] = species on record: Rattus norvegicus; test: Analgesic activity against complete Freund's adjuvant-induced Sprague-Dawley rat inflammatory pain assessed as inhibition of chronic paw swelling at plasma concentration of 4 nM after 24 hrs; format: functional, organism-based
Procedure, shortened: (§3)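 Adjuvant-induced arthritis in rats: CFA injected into primary paw on day 0; oral dosing in 0.5% methocel once daily for 9 days starting day 9; secondary paw swelling measured; plasma levels taken 24 h after final dose; n = 7/group; 1-way ANOVA/Dunnett's vs vehicle.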

[9] = Volume of distribution at steady state in C57BL/6 mouse at 20 mg/kg, po and 5 mg/kg, iv; format: ADME, organism-based; conditions: in vivo, read-out: Vdss; procedure, shortened: as §1
[10] = molecular target: T2, Prostaglandin D2 receptor 2 (Homo sapiens, UniProt Q9Y5Y4); test: Displacement of [3H]PGD2 from human DP2 receptor expressed in HEK293-EBNA cells by scintillation counting; format: cell-based; procedure, shortened: as §2
T2 sequence (Q9Y5Y4 whole entry): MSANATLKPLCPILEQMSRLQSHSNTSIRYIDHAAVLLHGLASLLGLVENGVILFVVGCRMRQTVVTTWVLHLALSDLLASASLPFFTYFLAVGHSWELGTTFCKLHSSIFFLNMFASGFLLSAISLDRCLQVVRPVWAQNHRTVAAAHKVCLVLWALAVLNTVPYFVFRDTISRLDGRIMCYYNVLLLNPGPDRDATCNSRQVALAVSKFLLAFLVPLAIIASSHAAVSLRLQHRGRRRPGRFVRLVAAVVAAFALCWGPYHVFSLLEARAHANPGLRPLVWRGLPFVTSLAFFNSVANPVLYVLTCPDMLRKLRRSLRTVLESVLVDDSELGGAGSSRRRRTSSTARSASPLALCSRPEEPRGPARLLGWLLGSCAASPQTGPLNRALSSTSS

[11] = species on record: Rattus norvegicus; test: Analgesic activity against complete Freund's adjuvant-induced Sprague-Dawley rat inflammatory pain assessed as inhibition of chronic paw swelling; format: functional; procedure, shortened: as §3
[12] = Oral bioavailability in cynomolgus monkey at 5 mg/kg; format: ADME, organism-based, Macaca fascicularis; conditions: in vivo; procedure, shortened: as §1
[13] = molecular target: T3, Prostaglandin E2 receptor EP3 subtype (Rattus norvegicus, UniProt P34980); test: Displacement of [3H]PGE2 from rat EP3 receptor expressed in HEK293-EBNA cells by scintillation counting; format: cell-based; procedure, shortened: as §2
T3 sequence (P34980 whole entry): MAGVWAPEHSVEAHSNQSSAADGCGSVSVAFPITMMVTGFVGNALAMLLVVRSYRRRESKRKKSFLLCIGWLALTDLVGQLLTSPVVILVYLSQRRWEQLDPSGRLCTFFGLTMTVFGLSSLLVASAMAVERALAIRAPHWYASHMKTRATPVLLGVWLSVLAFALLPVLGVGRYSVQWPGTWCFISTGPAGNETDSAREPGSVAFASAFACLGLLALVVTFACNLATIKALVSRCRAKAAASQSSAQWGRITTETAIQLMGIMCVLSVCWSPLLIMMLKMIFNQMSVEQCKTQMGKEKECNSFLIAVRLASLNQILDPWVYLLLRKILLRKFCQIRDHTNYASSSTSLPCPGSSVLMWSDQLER

[14] = Cmax in Sprague-Dawley rat at 20 mg/kg, po; format: ADME, organism-based; design: dose 20 mg/kg, route oral; conditions: in vivo; procedure, shortened: as §1
[15] = molecular target: T1, Prostaglandin E2 receptor EP4 subtype; test: Displacement of [3H]PGE2 from human EP4 receptor expressed in HEK293-EBNA cells by scintillation counting in presence of 10% human serum; format: cell-based
Procedure, shortened: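 Radioligand binding on membranes from HEK 293(EBNA) clonal cells overexpressing human EP4, [3H]PGE2 as tracer, run with 10% human serum added to assess serum protein binding; Ki values are means of at least three experiments.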

[16] = Half life in Beagle dog at 1 mg/kg, iv; format: ADME, organism-based, Canis lupus familiaris; design: dose 1 mg/kg, route intravenous; conditions: in vivo; procedure, shortened: as §1
[17] = molecular target: T4, Thromboxane A2 receptor (Homo sapiens, UniProt P21731); test: Displacement of [3H]SQ29548 from human TP receptor expressed in HEK293-EBNA cells by scintillation counting; format: cell-based; procedure, shortened: as §2
T4 sequence (P21731 whole entry): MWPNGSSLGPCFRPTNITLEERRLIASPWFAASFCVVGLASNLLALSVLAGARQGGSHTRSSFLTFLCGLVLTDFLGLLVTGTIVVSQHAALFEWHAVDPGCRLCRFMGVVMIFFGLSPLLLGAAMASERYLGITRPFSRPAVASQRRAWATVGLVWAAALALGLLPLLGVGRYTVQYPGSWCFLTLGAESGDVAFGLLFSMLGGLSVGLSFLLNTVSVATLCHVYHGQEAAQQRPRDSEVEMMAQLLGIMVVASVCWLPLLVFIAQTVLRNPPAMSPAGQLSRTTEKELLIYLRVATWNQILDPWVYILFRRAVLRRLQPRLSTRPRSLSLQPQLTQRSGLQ

[18] = Oral bioavailability in Sprague-Dawley rat at 20 mg/kg; format: ADME, organism-based; conditions: in vivo; procedure, shortened: as §1
[19] = Volume of distribution at steady state in Sprague-Dawley rat at 20 mg/kg, po and 5 mg/kg, iv; format: ADME, organism-based; conditions: in vivo, read-out: Vdss; procedure, shortened: as §1

- Cmax [1]: 50 nM
- Cmax [2]: 1400 nM
- Vd [3]: 0.91 L/kg
- Ki [4]: 5.9 µM
- t1/2 [5]: 19 h
- Ki [7]: 0.00056 µM
- Vd [9]: 7.6 L/kg
- Ki [10]: > 21 µM
- bioavailability [12]: 18%
- Ki [13]: 3.3 µM
- Cmax [14]: 4500 nM
- Ki [15]: 0.00097 µM
- half-life [16]: 8.8 h
- Ki [17]: > 6.8 µM
- bioavailability [18]: 29%
- Vd [19]: 2.6 L/kg
Structure (SMILES): Cc1sc(C)c(C(=O)NC2(c3ccc(C(=O)O)cc3)CC2)c1Cc1ccc(C(F)(F)F)cc1
- inhibition (INH) [6]: 60%
- Activity [8]: Active
- Activity [11]: Dose-dependent effect
- ED50 [11]: 0.02 mg/kg
